Assay results taken from ChEMBL document CHEMBL1137907, “Anticancer activity of 3-O-acyl and alkyl-(-)-epicatechin derivatives” (Bioorg Med Chem Lett, 2004).

Legend:
PC-3 = assay: In vitro inhibitory concentration against PC-3 cell line in MTT assay was determined after 3 days incubation; assay type: functional, cell-based; settings: Homo sapiens, PC-3, 72 h
Summary of the method: (§1)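 MTT viability read-out in 96-well format, per Mosmann's method. Values are means of three experiments.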

U373 MG = assay: In vitro inhibitory concentration against U373MG cell line in MTT assay was determined after 3 days incubation; assay type: functional, cell-based, U-373MG ATCC; settings: Homo sapiens, 72 h; summary of the method: as §1
SK-OV-3 = assay: In vitro inhibitory concentration against SKOV3 cell line in MTT assay was determined after 3 days incubation; assay type: functional, cell-based; settings: Homo sapiens, SK-OV-3, 72 h; summary of the method: as §1

Compound	IC50 (PC-3) [µM]	IC50 (SK-OV-3) [µM]	IC50 (U373 MG) [µM]
COc1cc(CO[C@@H]2Cc3c(O)cc(O)cc3O[C@@H]2c2ccc(O)c(O)c2)cc(OC)c1OC	32.5	38.2	29.8
COc1cc(C(=O)O[C@@H]2Cc3c(O)cc(O)cc3O[C@@H]2c2ccc(O)c(O)c2)cc(OC)c1OC	51.3	50.1	57.2
O=C(O[C@@H]1Cc2c(O)cc(O)cc2O[C@@H]1c1ccc(O)c(O)c1)c1cc(O)c(O)c(O)c1 [EPICATECHIN GALLATE]	168	185	157
O=C(O[C@@H]1Cc2c(O)cc(O)cc2O[C@@H]1c1ccc(O)c(O)c1)c1cc(F)cc(F)c1	58.7	78.2	64.5

Now from value to molecule, other results behind:

IC50 (PC-3) [µM]	IC50 (SK-OV-3) [µM]	Compound	IC50 (U373 MG) [µM]
> 500	> 500	Oc1cc(O)c2c(c1)O[C@H](c1ccc(O)c(O)c1)[C@H](O)C2 [(-)-EPICATECHIN]	> 500
45.2	47.3	O=C(O[C@@H]1Cc2c(O)cc(O)cc2O[C@@H]1c1ccc(O)c(O)c1)c1ccc(OC(F)(F)F)cc1	50.3
71.9	61	O=C(O[C@@H]1Cc2c(O)cc(O)cc2O[C@@H]1c1ccc(O)c(O)c1)c1cc(F)c(F)c(F)c1	59.2
